assay: Toxicity liver stage against HepG2, at 10uM; assay type: cell-based; set-up: test concentration 10 uM, cell line HepG2-A16-CD81EGFP; conditions: human, HepG2-A16-CD81EGFP cells; read-out: INHIBITION
Outline: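 Uninfected HepG2-A16-CD81EGFP cells, 3 × 10^3 per well, 1536-well, plated on prespotted compound at 10 μM final, parasite-free screening media added to match infected plates; puromycin 10 μM positive, DMSO 0.5% negative; run in parallel with 48 h PbLuc assay at 37 °C, 5% CO2; viability by CellTiter-Glo luminescence, normalized to controls.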

Row | SMILES | cytotoxicity at 10 µM [%]
1 | COc1ccc(CC(C)Nc2cccc(SC)c2)cc1 (stereo unspecified) | 11.6
2 | O=c1c(S(=O)(=O)N2CCCC2)cccn1Cc1ccccc1Cl | 2.96
3 | Cc1cc(=O)n(CCNS(=O)(=O)c2ccc(F)c(Cl)c2)cn1 | 1.18
4 | COc1ncccc1CN1CCc2[nH]nc(C(=O)N(C)C)c2C1 | 1.55
5 | Cc1cnc(N2CCC[C@@H]3CN(S(C)(=O)=O)C[C@@H]32)nc1 | 9.34
6 | CN1CCN([C@@H]2CN(C(=O)c3ccnnc3)[C@@H]3CCCO[C@H]23)CC1 | 7.16
7 | CCS(=O)(=O)N1CCC2(CC1)CC(OCC1CC1)CO2 (stereo unspecified) | 7.92
8 | Cc1nc2[nH]cnc(NCCN3CCCC3)c-2n1 | -12
9 | CCn1cc(C(=O)n2nc(C)cc2C)c(S(=O)(=O)N2CCCCC2)n1 | -3.81
10 | CCCC(C)(O)c1cc(C(N)=O)no1 (stereo unspecified) | -5.4
11 | Cc1cc(NC(=O)CN2C(=O)CC(C)(C)c3ccccc32)no1 | -3.29
12 | Cc1ccc(-c2cc(N)c(=O)n(C(C)C(=O)NC(C)C)n2)o1 (stereo unspecified) | -6.69
13 | CN1CCN(CC2(O)CCCN(S(=O)(=O)c3cn[nH]c3)CC2)CC1 (stereo unspecified) | 2.25
14 | CN(C)S(=O)(=O)N1CCC(c2ccnc(Nc3ccccn3)n2)C1 (stereo unspecified) | 3.25
15 | O=C(c1n[nH]c(=O)c2ccccc12)N1CCC(O)(CN2CCOCC2)C1 (stereo unspecified) | -1.39
16 | Cc1ccc2c(c1C)OCC2NCc1cccc(C#N)c1 (stereo unspecified) | 9.91
17 | CNc1ncc(C(=O)N2CCCC(Cc3ccccc3OC)C2)s1 (stereo unspecified) | -0.094
18 | Cc1cc(C)n(CC(C)CNC(=O)N(C)Cc2cc(C)on2)n1 (stereo unspecified) | -10.2
19 | COC(=O)CN(C(=O)c1cccc(F)c1Cl)c1cccc(C)n1 | 9.5
20 | CCC1CN(CCCO)c2ccccc2O1 (stereo unspecified) | -7.24
21 | COC1CCCN(C(=O)NCc2ccc(C(=O)N(C)C(C)C)cc2)C1 (stereo unspecified) | -24.8
22 | COc1ncccc1CNC(=O)N1CCC(CN2CCOCC2)CC1 | -39.2
23 | CN(C(=O)c1ccncc1F)c1ccccc1S(C)(=O)=O | 2.23

Row | SMILES | cytotoxicity at 10 µM [%]
24 | COc1c(NS(=O)(=O)c2ccc(F)c(C)c2)c(C)nn1C | -6.33
25 | COC(=O)CC(NC(=O)c1cc(OC)c2c(c1)OCCO2)c1cccs1 (stereo unspecified) | 2.01
26 | CCS(=O)(=O)N1CCC(Nc2c(Cl)cccc2C#N)CC1 | -0.85
27 | Cc1cc(NCc2csc(C)n2)no1 | 9.48
28 | NCC1(c2cccc(C(F)(F)F)c2)CC1 | -11.2
29 | COc1ccccc1N(C)S(=O)(=O)c1cc(C(=O)O)cs1 | -5.82
30 | COc1ccccc1OCC(=O)NS(=O)(=O)c1ccc(Cl)cc1F | 2.28
31 | CCCn1nc2c(cc1=O)CN(C(C)C(=O)Nc1nccs1)CC2 (stereo unspecified) | -1.99
32 | CC(C)C1CN(C(=O)c2cccs2)CCS1 (stereo unspecified) | 1.24
33 | CCCC(=O)N(CC)C(c1cccnc1)c1ccc2c(c1)CCO2 (stereo unspecified) | 0.217
34 | CC(CN1CCOCC1)NC(=O)c1cc(Cl)c2c(c1)OCO2 (stereo unspecified) | -2.35
35 | CCN(Cc1cccc(-c2ccncc2)c1)S(C)(=O)=O | -14
36 | COCCOc1ccccc1C(=O)Nc1c(C)cnn1CC1CC1 | 1.13
37 | CCN(CCc1nccs1)C(=O)c1ncoc1C | 11.3
38 | Cc1nc(CNc2ccc(C(=O)NCc3ccco3)cc2C)no1 | 5.38
39 | COc1ccc2c(OCC(=O)NC(C)(C)C)ccnc2c1 | -2.04
40 | COCC(O)CN(C)C(=O)NCc1ccc(S(C)(=O)=O)cc1 (stereo unspecified) | 1.72
41 | CCC(C)(C)NC(=O)Cn1nnc(CN(C)C(=O)c2ccccc2)n1 | 9.74
42 | CNC(=O)c1cc(C)ccc1NCc1cn2cc(C)ccc2n1 | 8.45
43 | Cc1nnc(CN(Cc2ccc(Cl)c(Cl)c2)C(C)C)o1 | 4.91
44 | O=C(NCCCN1CCN(c2ncccn2)CC1)NCC1CCCO1 (stereo unspecified) | -43.1
45 | CC(C)c1nnc2n1CCN(C(=O)c1ccc3c(c1)NC(=O)CO3)C2 | 7.07
46 | CCN1CC(C(=O)NC(C)(C)CNC(=O)OC(C)(C)C)CC1=O (stereo unspecified) | 7.79

Row | SMILES | cytotoxicity at 10 µM [%]
47 | CCC(C)NC(=O)c1ccccc1-n1cnnn1 (stereo unspecified) | 13
48 | CC(C)NC(=O)N1CCC2(CC1)Cc1ccccc1CNC2=O | 1.33
49 | Cc1nc([C@@H]2C[C@H]3CN(Cc4ccc5c(c4)OCO5)C[C@H]3O2)no1 | -115
50 | CO[C@@H]1CC[C@H]2[C@H]1OCCN2C(=O)COc1ccc(F)cc1 | 4.42
51 | CCNC(=O)[C@@H]1C[C@@H](NC(=O)CSC)CN1Cc1ccncc1 | -1.87
52 | C[C@@H]1CN(C(=O)c2cn(CCN3CCCCC3)nn2)C[C@H](C)O1 | 4.89
53 | COc1ccc(C(=O)NC2CC2)c(OC2CCN(C3CCC3)CC2)c1 | 0.542
54 | CCCn1ccnc1-c1nccn1CCC(N)=O | -10.3
55 | NC(=O)NCC(=O)N1CCCC(OCc2cccnc2)C1 (stereo unspecified) | -1.53
56 | CCn1ccnc1C1CCN(C(=O)Nc2ccc(OC)cc2)CC1 | -1.77
57 | CC(C)Oc1ccc2c(NC(=O)CNC(N)=O)nn(CC(F)(F)F)c2c1 | -5.89
58 | CCN(Cc1cnc(-c2ccccn2)nc1)C1CCS(=O)(=O)C1 (stereo unspecified) | -5.24
59 | COC[C@]1(O)CCN(C2CCN(c3ccc(Cl)cc3)CC2)CC1(C)C | -0.75
60 | CNc1nccc(-c2cn(C)nc2C)n1 | -6.59
61 | Cc1ccc(CN2CCN(C(=O)CCc3nc(Cl)n[nH]3)CC2=O)cc1 | -0.903
62 | CC[C@@]1(O)CCN(c2ncc(Cl)cc2C(F)(F)F)C[C@H]1O | 11.6
63 | O=C(N1CCOCC1)N1CCC(Nc2ccncn2)CC1 | -57
64 | Cc1cc(C)n(CC(C)Nc2ncnc3c2CCNC3)n1 (stereo unspecified) | 3.37
65 | c1cncc(NCCNC2CCSC2)c1 (stereo unspecified) | -3.22
66 | CN(C)C(=O)CCC1CCCN(Cc2ccc(-c3cccnc3)cc2)C1 (stereo unspecified) | 4.96
67 | COc1c(F)cc(F)cc1-c1nc2c([nH]1)CCNC2 | 3.94
68 | CCc1nccn1CCC(=O)N1CCCC1c1ccc(F)cc1 (stereo unspecified) | 1.58
69 | COc1cccc(-c2cc(NCCO)nc3[nH]ccc23)n1 | 4.46

Row | SMILES | cytotoxicity at 10 µM [%]
70 | CC(=O)NC(C(=O)N1CCn2cncc2C1)C(C)C (stereo unspecified) | -14.7
71 | Cc1nc[nH]c1-c1nccn1CCCN(C)C | 5.05
72 | Cc1nc2c(N3CCC(O)(Cn4ccnc4)CC3)ncnc2o1 | 6.35
73 | O=C1CCC(C(=O)N(Cc2ccsc2)CC2CCCO2)=NN1 (stereo unspecified) | -7.97
74 | CCN1CCCC(c2c(-c3ccccc3)ncn2Cc2csc(N)n2)C1 (stereo unspecified) | -0.386
75 | O=C(C1CCC1)N1CC[C@]2(O)CCN(Cc3ncccn3)C[C@@H]2C1 | 3.97
76 | O=C(CN1CCNCC1)N1CC[C@@H](c2ccc3ccccc3c2)[C@H](O)C1 | -8.9
77 | CCN(CCn1cccn1)Cc1nc(-c2ccccc2F)oc1C | 1.04
78 | Cc1noc(C)c1C(=O)NCCSCc1cccs1 | -4.89
79 | CCOc1ncccc1CNC(=O)c1c(C)oc(C)c1C | -3.75
80 | COc1ccc(C(=O)Nc2cnn(CCN3CCOCC3)c2)c(O)c1 | -3.92
81 | Cc1nc(C)n(CC2CCCN2Cc2nc(-c3ccco3)no2)n1 (stereo unspecified) | -4.39
82 | CNS(=O)(=O)Cc1cccc(CNC(=O)Nc2cn[nH]c2)c1 | -11.2
83 | Cc1cnn(CC2CCCN2C(=O)CN(C)C2CC2)c1 (stereo unspecified) | 3.63
84 | CNC(=O)c1ccc(S(=O)(=O)NCc2cccnc2N(C)C)cc1 | 1.59
85 | Cc1cc(C)n(C2CCCN(C(=O)Cc3ccc(C#N)cc3)C2)n1 (stereo unspecified) | -1.31
86 | COc1ccc(CC(=O)N2CCCC(n3nc(C)cc3C)C2)cc1F (stereo unspecified) | -1.76
87 | O=C(c1cc(Cl)c2c(c1)OCO2)N1CCCC(n2cncn2)C1 (stereo unspecified) | -8.75
88 | CCN(Cc1nc2c(cnn2C)c(=O)[nH]1)c1ccc(F)cc1 | -1.67
89 | COc1ccc(COCC(O)CNC(=O)c2ccncc2)cc1 (stereo unspecified) | -5.31
90 | Cc1ccc(C)c(C(=O)N2CCN(C(=O)Cc3ccccn3)CC2)c1 | -15.1
91 | Cc1cc(C)c(CNC(=O)NCC(c2ccccc2)N(C)C)c(=O)[nH]1 (stereo unspecified) | -3.19
92 | CN(C)S(=O)(=O)c1ccc(CN2CCCC2c2ccc[nH]2)o1 (stereo unspecified) | -4.03

Row | SMILES | cytotoxicity at 10 µM [%]
93 | Cc1nn(CC(C)C)c(N(C)C)c1CNCc1cccc2c1OCO2 | -10.2
94 | Cc1ccc(CNC(=O)N2CCN(Cc3ccsc3)CC2)n1C | 9.58
95 | CN1CCC(C(=O)NCc2nncn2-c2ccccc2)CC1=O (stereo unspecified) | -4.32
96 | CC1CN(C(=O)CN(Cc2ccco2)C2CC2)CCO1 (stereo unspecified) | 3.97
97 | CCc1nc(CN2CCCC(NCc3cc(C)no3)C2)no1 (stereo unspecified) | 1.59
98 | COCC1CC2(CCN(c3cccc(C)n3)CC2)CN1C(C)C (stereo unspecified) | -109
99 | CN1C(=O)CC(c2ccncc2)C12CCN(c1ncccn1)CC2 (stereo unspecified) | -108
100 | O=C(C1CCCO1)N1CCCC2(CCN(c3cccnc3)CC2)C1 (stereo unspecified) | 2.68
101 | COCCN1CCCn2cnc(CNC(=O)N(C)C)c2C1 | 4.47
102 | COCCN1CCOCC2(CCN(c3cnccn3)CC2)C1 | -87.4
103 | CCCN1CCC(c2nc3ccc(C)cn3n2)CC1 | -118
104 | CN(C)CCN1C(=O)CCC12CCN(Cc1cccs1)CC2 | 3.88
105 | O=C(NC1CC(F)(F)C1)[C@]12COC[C@H]1CN(Cc1cccnc1)C2 | -109
106 | c1cnc(N2CCC3(CN(CC4CCOC4)C3)C2)nc1 (stereo unspecified) | -5.77
107 | Cn1cc(-c2ncc3c(c2C(=O)O)CCN(Cc2ccccn2)C3)cn1 | -107
108 | O=C(NCc1ccccn1)[C@@H]1COC[C@H]2CN(C3CCOCC3)C[C@H]21 | 2.52
109 | COc1ncccc1CN1C[C@H]2C[C@@H](C(=O)NCC3CC3)N(C)[C@H]2C1 | -2.54
110 | CN1CCN(Cc2cccnc2)C(=O)C12CCN(CC1CCOC1)CC2 (stereo unspecified) | -106
111 | CC(C)=CCN1C[C@@H]2CC[C@H]1CN(CCC(=O)NCc1ccco1)C2 | -3.08

Reference: ChEMBL document CHEMBL4513216, “Probing the Open Global Health Chemical Diversity Library for Multistage-Active Starting Points for Next-Generation Antimalarials” (ACS Infect Dis, 2020)
